Results on seven compounds are retold here after ChEMBL document CHEMBL1129574, “Synthesis, structure-activity relationships, and pharmacokinetic properties of dihydroorotate dehydrogenase inhibitors: 2-cyano-3-cyclopropyl-3-hydroxy-N-[3'-methyl-4'-(trifluoromethyl)phenyl ] propenamide and related compounds” (J Med Chem, 1996).

Data set [1] deals with Dihydroorotate dehydrogenase (quinone), mitochondrial (Rattus norvegicus, UniProt Q63707). Description: Inhibitory concentration tested against enzyme dihydroorotate dehydrogenase in rat.
Dihydroorotate dehydrogenase (quinone), mitochondrial (Rattus norvegicus, UniProt Q63707), sequence (Q63707 whole entry): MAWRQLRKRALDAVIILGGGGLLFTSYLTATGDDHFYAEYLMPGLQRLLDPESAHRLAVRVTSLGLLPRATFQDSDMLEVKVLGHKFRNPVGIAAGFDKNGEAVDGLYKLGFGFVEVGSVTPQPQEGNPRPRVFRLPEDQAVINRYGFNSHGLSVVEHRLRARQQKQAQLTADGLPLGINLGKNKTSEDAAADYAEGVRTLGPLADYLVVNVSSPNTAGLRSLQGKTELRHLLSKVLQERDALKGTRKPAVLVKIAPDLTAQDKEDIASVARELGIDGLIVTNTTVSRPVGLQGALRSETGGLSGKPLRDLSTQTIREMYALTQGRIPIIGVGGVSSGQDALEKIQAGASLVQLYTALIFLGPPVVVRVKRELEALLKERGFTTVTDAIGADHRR
For data set [2], the system named is Mus musculus. Nature of the data set: In vivo ability to inhibit delayed type hypersensitivity in mouse at a concentration of 100 mg/kg. It is filed as functional. The method in brief: (§1)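 Male CD-1 mice (25–30 g, n = 8-16) sensitized day 0 by s.c. 1 mg methylated BSA in saline/Freund's complete adjuvant; negative controls saline/FCA. Day 7 challenge: MBSA 0.1 mg into right hind footpad, saline in left. Oral dosing once daily days 4–6 plus twice on day 7 (1 h before, 6 h after challenge). Paw edema read 24 h post-challenge; Student's t-test.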

The subject of data set [3] is Rattus norvegicus. Description: Compound was tested in vivo for its ability to inhibit DTH(delayed type hypersensitivity )in rat at a concentration of 50 mg/kg. Type of data set: functional. In outline: (§2)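 Male CFHB rats (160-180 g, n=7-12) sensitized day 0 by tail-base s.c. FCA (0.4 mg M. tuberculosis in liquid paraffin); controls got incomplete adjuvant. Day 7 challenge: soluble M. tuberculosis extract 0.4 mg into right hind footpad, saline in left. Oral dosing once daily days 4-6 and twice day 7 (1 h before, 6 h after). Edema read at 24 h; Student's t-test.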

The nature of data set [4]: t1/2 in mouse plasma after oral dose (30/mg/Kg). Type of data set: ADME, organism-based. In outline: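 Male CD-1 mice (25–32 g, n=5/time point) gavaged orally 30 mg/kg (10 mL/kg). Blood by exsanguination under ether at 0, 1, 3, 6, 24, 48, 72 h, pooled per time point, heparinized; plasma stored −20 °C. Drug quantified by reversed-phase HPLC (ODS, pH 7 phosphate/acetonitrile 65:35, UV 300 nm) with internal standard and spiked-plasma calibration.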

The nature of data set [5]: t1/2 in rat plasma after oral dose (10 mg/kg). It is filed as ADME, organism-based. In outline: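 Male Wistar CFHB rats (190–220 g, n=3/time point) given 10 mg/kg orally by gavage (10 mL/kg). Cardiac-puncture blood under ether at 0, 1, 3, 6, 24, 48, 72 h, individual heparinized samples; plasma kept at −20 °C. Levels by HPLC (ODS column, 0.1 M pH 7 phosphate 65%/acetonitrile 35%, UV 300 nm), internal standard, peak-area calibration from spiked blank plasma.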

The target in data set [6] is Dihydroorotate dehydrogenase (quinone), mitochondrial (Mus musculus, UniProt O35435). Nature of the data set: Inhibitory concentration tested on enzyme dihydroorotate dehydrogenase in mouse.
Dihydroorotate dehydrogenase (quinone), mitochondrial (Mus musculus, UniProt O35435), sequence (O35435 whole entry): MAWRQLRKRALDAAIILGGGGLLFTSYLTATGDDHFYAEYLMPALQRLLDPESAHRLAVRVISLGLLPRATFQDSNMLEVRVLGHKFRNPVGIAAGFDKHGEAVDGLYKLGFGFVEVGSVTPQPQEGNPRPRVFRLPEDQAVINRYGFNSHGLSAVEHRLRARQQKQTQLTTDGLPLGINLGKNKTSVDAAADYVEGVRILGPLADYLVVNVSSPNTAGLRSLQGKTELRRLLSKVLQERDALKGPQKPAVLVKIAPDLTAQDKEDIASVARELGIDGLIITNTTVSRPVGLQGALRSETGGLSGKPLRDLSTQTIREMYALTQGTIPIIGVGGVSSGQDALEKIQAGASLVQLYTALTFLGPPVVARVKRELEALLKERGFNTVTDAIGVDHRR
For data set [7], the system named is Mus musculus. Description: In vivo for its ability to inhibit delayed type hypersensitivity in mouse following 30 mg/kg administration. It is filed as functional. In outline:
as §1

Data set [8] relates to Rattus norvegicus. Nature of the data set: Compound was tested in vivo for its ability to inhibit DTH(delayed type hypersensitivity )in rat at a concentration of 50 mg/kg.
For data set [9], the system named is Mus musculus. Description: Compound was tested in vivo for its ability to inhibit DTH(delayed type hypersensitivity ) in mouse at a concentration of 30 mg/kg. Type of data set: functional. In outline: as §1
Data set [10] deals with Rattus norvegicus. Description: Compound was tested in vivo for its ability to inhibit DTH(delayed type hypersensitivity ) in rat at a concentration of 10 mg/kg. It is filed as functional. The method in brief:
as §2

For data set [11], the system named is Rattus norvegicus. Description: Compound was tested in vivo for its ability to inhibit DTH(delayed type hypersensitivity ) in rat at a concentration of 1 mg/kg. It is filed as functional. The method in brief: as §2
Data set [12] has as its system Mus musculus. Description: Compound was tested in vivo for its ability to inhibit DTH(delayed type hypersensitivity )in mouse at a concentration of 30 mg/kg. It is filed as functional. The method in brief:
as §1

Data set [13] deals with Rattus norvegicus. Description: Compound was tested in vivo for its ability to inhibit DTH(delayed type hypersensitivity )in rat at a concentration of 1 mg/kg. It is filed as functional. In outline: as §2
Data set [14] deals with Mus musculus. Nature of the data set: Compound was tested in vivo for its ability to inhibit DTH(delayed type hypersensitivity ) in mouse at a concentration of 10 mg/kg. Type of data set: functional. In outline: as §1
Data set [15] has as its system Rattus norvegicus. Nature of the data set: In vivo for its ability to inhibit delayed type hypersensitivity in rat following 10 mg/kg administration.

In general, IC50 refers to the concentration at which inhibition is half-maximal. The term inhibition in vivo denotes the percentage by which the read-out fell short of the control. In the case of `N#C/C(C(=O)Nc1ccc(CCc2ccccc2)cc1)=C(/O)C1CC1`, in data set [1], 138 nM corresponded to half-maximal inhibition (IC50). Besides, at 100 mg/kg the inhibition in vivo in the data set with Mus musculus [2] was 5%. Besides, in the data set with Rattus norvegicus [3], testing at 50 mg/kg gave an inhibition in vivo of 51%.
For orientation: half-life means the time needed for the level to fall by half in the phase considered. A high value points to slow loss. As for `N#C/C(C(=O)Nc1ccc([N+](=O)[O-])cc1)=C(/O)C1CC1`, the half-life in [4] was 8 h; in [5], 4 h. The IC50 in [6] is 50 nM; in data set [1], 21 nM. Further, testing at 30 mg/kg in the data set on Mus musculus [7] gave an inhibition in vivo of 64%. In the data set on Rattus norvegicus [8], this compound gave an inhibition in vivo at 50 mg/kg of 90%.
Consider `N#C/C(C(=O)Nc1ccc(Br)cc1)=C(/O)C1CC1`, for which the half-life in [4] was 33 h; in data set [5], 20 h. For the same compound, the IC50 in data set [6] was determined as 36 nM; in data set [1], 79 nM. For the same compound, the inhibition in vivo at 30 mg/kg in the data set on Mus musculus [9] amounted to 64%. Moreover, in the data set on Rattus norvegicus [10], the inhibition in vivo at 10 mg/kg was 58%.
Regarding `N#C/C(C(=O)Nc1ccc(SC(F)(F)F)cc1)=C(/O)C1CC1`, the half-life was 6 h in data set [4] and 2 h in data set [5]. For the same compound, in data set [6], the concentration for half-maximal inhibition (IC50) came to 100 nM. The compound also came in with an inhibition in vivo at 30 mg/kg with Mus musculus [9] of 39%. This compound displayed an inhibition in vivo at 1 mg/kg in the data set with Rattus norvegicus [11] of 58%.
On to `N#C/C(C(=O)Nc1ccc(C#N)cc1)=C(/O)C1CC1`, for which the half-life in data set [4] is 6 h; in data set [5], 5 h. Moreover, the IC50 amounted to 42 nM in [6] and 53 nM in [1]. The compound further returned an inhibition in vivo at 30 mg/kg in the data set with Mus musculus [9] of 73%. The compound also came in with an inhibition in vivo at 10 mg/kg with Rattus norvegicus [10] of 47%.
`N#C/C(C(=O)Nc1ccc(OC(F)(F)F)cc1)=C(/O)C1CC1`: the values for the half-life in data set [4] and in data set [5] were 42 h and 22 h, respectively. For the same compound, the figures for the IC50 in [6] and in data set [1] were 173 nM and 5 nM, respectively. This compound also came in with an inhibition in vivo at 30 mg/kg with Mus musculus [12] of 85%. In the data set on Rattus norvegicus [13], the inhibition in vivo at 1 mg/kg was 78%.
For `N#C/C(C(=O)Nc1ccc(C(F)(F)F)cc1)=C(/O)c1ccc(C(F)(F)F)cc1`, the IC50 in data set [6] and in data set [1] was more than 10000 nM each time. Moreover, the inhibition in vivo at 10 mg/kg with Mus musculus [14] worked out at 17%; with Rattus norvegicus [15], 16%.
